Measured values published in ChEMBL document CHEMBL3877306, “Triazole Ureas Act as Diacylglycerol Lipase Inhibitors and Prevent Fasting-Induced Refeeding” (J Med Chem, 2017).
Active and inactive are the calls of the source. No cut-off for these calls is given here.

How the values were obtained:
[1] = target: T1, Diacylglycerol lipase-alpha (Homo sapiens, UniProt Q9Y4D2); experiment: Inhibition of full length recombinant human DAGLalpha expressed in HEK293T cell membranes using PNP butyrate as substrate by colorimetric assay; parameters: species or system HEK-293T
T1 sequence (Q9Y4D2 whole entry): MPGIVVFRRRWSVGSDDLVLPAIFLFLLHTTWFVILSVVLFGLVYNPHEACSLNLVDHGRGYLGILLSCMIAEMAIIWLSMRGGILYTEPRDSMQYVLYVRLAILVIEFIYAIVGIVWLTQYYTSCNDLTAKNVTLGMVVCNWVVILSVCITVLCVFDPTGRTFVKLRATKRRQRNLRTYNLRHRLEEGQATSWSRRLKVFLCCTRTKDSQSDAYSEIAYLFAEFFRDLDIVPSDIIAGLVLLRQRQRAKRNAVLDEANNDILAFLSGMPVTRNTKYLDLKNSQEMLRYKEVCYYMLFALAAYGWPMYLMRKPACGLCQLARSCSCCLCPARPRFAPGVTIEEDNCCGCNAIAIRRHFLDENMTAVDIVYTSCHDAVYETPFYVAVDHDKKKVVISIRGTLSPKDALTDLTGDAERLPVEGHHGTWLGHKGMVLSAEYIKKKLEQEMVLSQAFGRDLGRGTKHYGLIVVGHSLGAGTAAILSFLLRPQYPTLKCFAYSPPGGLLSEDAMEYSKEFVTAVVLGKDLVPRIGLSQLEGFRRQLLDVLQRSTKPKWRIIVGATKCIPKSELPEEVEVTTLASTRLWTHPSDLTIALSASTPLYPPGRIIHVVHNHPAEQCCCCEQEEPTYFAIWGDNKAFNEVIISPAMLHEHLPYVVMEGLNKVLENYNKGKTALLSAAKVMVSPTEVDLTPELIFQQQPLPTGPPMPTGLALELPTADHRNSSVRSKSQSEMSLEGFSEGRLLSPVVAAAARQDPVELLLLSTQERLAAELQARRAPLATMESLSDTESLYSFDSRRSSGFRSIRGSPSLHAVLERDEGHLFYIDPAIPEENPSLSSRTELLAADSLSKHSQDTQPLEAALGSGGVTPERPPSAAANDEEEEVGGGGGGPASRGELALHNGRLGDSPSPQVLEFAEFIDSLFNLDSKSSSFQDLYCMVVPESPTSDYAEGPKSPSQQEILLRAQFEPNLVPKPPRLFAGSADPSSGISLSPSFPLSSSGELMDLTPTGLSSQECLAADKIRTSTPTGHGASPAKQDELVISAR
Summary of the method: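 Membranes from HEK293T cells transiently transfected with human DAGLα (PEI transfection, harvested at 72 h), used at 0.05 µg/µL final protein in 50 mM HEPES pH 7.2. Activity was read colorimetrically from para-nitrophenylbutyrate hydrolysis. n = 4, mean ± SEM.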

[2] = target: T2, Diacylglycerol lipase-beta (Mus musculus, UniProt Q91WC9); experiment: Inhibition of recombinant mouse DAGLbeta expressed in HEK293T cell membranes using PNP butyrate as substrate by colorimetric assay; parameters: species or system HEK-293T
T2 sequence (Q91WC9 whole entry): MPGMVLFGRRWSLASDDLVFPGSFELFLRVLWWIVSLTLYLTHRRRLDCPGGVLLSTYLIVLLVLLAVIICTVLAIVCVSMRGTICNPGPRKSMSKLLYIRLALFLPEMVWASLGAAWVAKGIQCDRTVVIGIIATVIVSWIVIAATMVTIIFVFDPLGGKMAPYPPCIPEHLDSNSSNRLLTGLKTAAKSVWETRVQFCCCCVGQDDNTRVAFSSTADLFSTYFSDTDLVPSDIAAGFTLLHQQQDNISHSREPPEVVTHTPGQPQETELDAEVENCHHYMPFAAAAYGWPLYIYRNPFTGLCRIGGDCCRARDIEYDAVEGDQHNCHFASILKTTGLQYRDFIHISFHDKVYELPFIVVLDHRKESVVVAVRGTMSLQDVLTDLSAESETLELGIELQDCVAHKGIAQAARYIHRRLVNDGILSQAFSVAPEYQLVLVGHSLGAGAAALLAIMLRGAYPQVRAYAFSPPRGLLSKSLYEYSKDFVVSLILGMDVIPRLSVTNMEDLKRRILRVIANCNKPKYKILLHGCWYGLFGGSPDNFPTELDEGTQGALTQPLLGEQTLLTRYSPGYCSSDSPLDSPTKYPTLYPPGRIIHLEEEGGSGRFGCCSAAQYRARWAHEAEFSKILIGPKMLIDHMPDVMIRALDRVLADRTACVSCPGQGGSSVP
Summary of the method: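 Membranes from HEK293T cells transiently transfected with mouse DAGLβ. Activity was read colorimetrically as hydrolysis of para-nitrophenylbutyrate surrogate substrate over a concentration range of inhibitor. n = 4, mean ± SEM.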

[3] = target: T3, Monoacylglycerol lipase ABHD6 (Homo sapiens, UniProt Q9BV23); experiment: Inhibition of human ABHD6 using 2-AG as natural substrate by fluorescence based assay
T3 sequence (Q9BV23 whole entry): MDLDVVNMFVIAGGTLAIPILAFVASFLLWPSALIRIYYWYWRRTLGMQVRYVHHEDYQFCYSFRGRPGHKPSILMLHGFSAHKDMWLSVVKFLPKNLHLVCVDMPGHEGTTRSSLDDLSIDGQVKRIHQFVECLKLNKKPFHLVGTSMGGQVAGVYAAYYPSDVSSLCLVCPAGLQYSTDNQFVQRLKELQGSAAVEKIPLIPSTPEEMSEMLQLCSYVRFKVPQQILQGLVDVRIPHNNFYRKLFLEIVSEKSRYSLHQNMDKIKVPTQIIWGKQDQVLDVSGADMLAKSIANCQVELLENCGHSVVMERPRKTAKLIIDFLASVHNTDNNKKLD
Summary of the method: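 Coupled fluorescence assay: 2-AG hydrolysis detected via glycerol kinase, glycerol-3-phosphate oxidase and HRP (0.2 U/mL each), 0.125 mM ATP and 10 µM Amplifu Red. Conditions: 25 µM 2-AG, 0.5% acetonitrile, 5% DMSO, ABHD6 membrane protein 40 µg/mL final. n = 4.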

Mus musculus [4] = experiment: Ex vivo inhibition of FP-TAMRA probe binding to carboxylesterase in mouse liver at 3 to 50 mg/kg, ip after 4 hrs by gel-based competitive activity based protein profiling assay; assay type: functional, organism-based
Mus musculus [5] = experiment: Toxicity in 18 hrs fasted C57Bl/6J mouse model of fasting-induced refeeding assessed as hypolocomotion at 50 mg/kg, ip administered as single dose 30 mins prior to refeeding measured after 24 hrs; assay type: organism-based; details: in vivo
Mus musculus [6] = experiment: Inhibition of fasting-induced refeeding in 18 hrs fasted C57Bl/6J mouse at 50 mg/kg, ip administered as single dose 30 mins prior to refeeding measured up to 16 hrs; assay type: functional, organism-based
[7] = target: T4, Diacylglycerol lipase-alpha (Mus musculus, UniProt Q6WQJ1); experiment: Inhibition of MB064 probe binding to DAGLalpha in mouse brain membrane proteome preincubated for 30 mins followed by MB064 probe addition measured after 20 mins by gel-based competitive activity based protein profiling assay; assay type: cell membranes
T4 sequence (Q6WQJ1 whole entry): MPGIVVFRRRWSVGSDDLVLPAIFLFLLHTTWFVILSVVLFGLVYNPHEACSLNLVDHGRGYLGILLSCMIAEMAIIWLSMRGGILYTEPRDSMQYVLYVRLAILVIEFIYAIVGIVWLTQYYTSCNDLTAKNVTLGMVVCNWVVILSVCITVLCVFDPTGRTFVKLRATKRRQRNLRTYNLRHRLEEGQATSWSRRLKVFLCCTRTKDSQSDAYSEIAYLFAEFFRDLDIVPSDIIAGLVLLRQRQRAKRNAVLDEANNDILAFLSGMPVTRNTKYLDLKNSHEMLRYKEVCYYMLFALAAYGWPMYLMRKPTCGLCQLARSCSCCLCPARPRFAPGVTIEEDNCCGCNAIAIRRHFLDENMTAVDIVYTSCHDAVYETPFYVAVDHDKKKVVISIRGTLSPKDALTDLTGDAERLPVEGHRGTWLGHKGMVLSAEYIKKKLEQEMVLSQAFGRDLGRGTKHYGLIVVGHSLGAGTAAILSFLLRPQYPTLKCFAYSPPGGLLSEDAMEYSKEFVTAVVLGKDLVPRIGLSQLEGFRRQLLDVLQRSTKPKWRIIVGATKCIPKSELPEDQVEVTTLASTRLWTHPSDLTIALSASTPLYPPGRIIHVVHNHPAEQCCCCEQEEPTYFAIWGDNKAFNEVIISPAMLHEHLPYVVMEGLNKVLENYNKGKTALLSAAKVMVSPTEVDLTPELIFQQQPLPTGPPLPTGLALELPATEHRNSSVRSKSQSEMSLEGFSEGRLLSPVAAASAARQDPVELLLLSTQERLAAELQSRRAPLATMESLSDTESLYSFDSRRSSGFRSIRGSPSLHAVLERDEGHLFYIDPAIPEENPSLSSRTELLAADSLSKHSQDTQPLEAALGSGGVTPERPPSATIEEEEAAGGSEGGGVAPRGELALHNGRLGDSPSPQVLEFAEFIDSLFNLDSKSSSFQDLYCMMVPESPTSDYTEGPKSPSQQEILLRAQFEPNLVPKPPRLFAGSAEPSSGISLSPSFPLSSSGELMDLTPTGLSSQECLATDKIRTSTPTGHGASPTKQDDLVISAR
Summary of the method: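 Mouse brain membrane proteome (2 mg/mL) preincubated with inhibitor or DMSO vehicle for 30 min at r.t., then labelled with MB064 at 250 nM final for 20 min at r.t. and quenched in Laemmli buffer. Fluorescent bands were quantified against vehicle set to 100%, and IC50 was taken from a variable-slope log(inhibitor) vs normalized response fit. n = 3.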

[8] = target: T1, Diacylglycerol lipase-alpha; experiment: Inhibition of recombinant human DAGLalpha expressed in HEK293T cell membranes overexpressing MAGL using natural substrate 1-stearoyl-2-arachidonoly-sn-glycerol by fluorescence based assay; parameters: species or system HEK-293T
Summary of the method: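 Real-time coupled fluorescence readout of glycerol release from hDAGLα-transfected HEK293T membranes (50 µg/mL final protein) with 100 µM SAG substrate. Added: 5 µg/mL MAGL-overexpressing membranes, 0.0075% (w/v) Triton X-100, 0.2 U/mL each glycerol kinase, glycerol-3-phosphate oxidase and HRP, 0.125 mM ATP, 10 µM Amplifu Red, 5% DMSO. n = 4.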

[9] = target: T5, Diacylglycerol lipase-beta (Homo sapiens) (UniProt Q8NCG7); experiment: Inhibition of DH379 probe binding to full length recombinant human DAGLbeta expressed in HEK293T cell membranes at 0.1 to 10000 nM after 30 mins by gel-based competitive activity based protein profiling assay; details: HEK-293T
T5 sequence (whole entry): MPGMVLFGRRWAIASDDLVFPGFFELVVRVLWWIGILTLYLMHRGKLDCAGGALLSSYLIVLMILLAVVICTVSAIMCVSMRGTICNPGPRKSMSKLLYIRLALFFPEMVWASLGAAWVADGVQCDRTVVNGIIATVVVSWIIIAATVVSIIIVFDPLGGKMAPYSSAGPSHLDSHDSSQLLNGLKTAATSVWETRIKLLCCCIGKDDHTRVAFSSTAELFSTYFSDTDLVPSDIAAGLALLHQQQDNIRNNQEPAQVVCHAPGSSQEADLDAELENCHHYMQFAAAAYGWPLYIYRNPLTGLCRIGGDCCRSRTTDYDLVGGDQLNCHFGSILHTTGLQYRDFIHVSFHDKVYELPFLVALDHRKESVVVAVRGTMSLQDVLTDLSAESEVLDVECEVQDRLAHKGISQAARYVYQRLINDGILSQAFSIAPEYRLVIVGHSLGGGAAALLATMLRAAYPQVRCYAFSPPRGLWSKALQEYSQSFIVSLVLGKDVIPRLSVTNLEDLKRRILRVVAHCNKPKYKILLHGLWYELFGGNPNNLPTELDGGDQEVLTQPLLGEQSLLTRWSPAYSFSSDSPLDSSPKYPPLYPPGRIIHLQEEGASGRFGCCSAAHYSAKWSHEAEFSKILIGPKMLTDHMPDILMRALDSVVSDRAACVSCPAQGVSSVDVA
Summary of the method: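 HEK293T cells transiently transfected with full-length human DAGLβ cDNA (PEI:DNA 3:1), harvested at 72h; membrane fraction diluted to 1 mg/mL protein. Inhibitor-treated membranes were labelled with DAGL-tailored probe DH379 (1 μM, 30 min), then run on fluorescent SDS-PAGE. Band intensity was normalised to vehicle (100%), and IC50 was fitted to log(inhibitor) vs normalised response with variable slope; n = 3.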

[10] = target: T6, Diacylglycerol lipase-alpha (Homo sapiens) (UniProt Q9Y4D2); experiment: Inhibition of DH379 probe binding to full length recombinant human DAGLalpha expressed in HEK293T cell membranes at 0.1 to 10000 nM after 30 mins by gel-based competitive activity based protein profiling assay; details: HEK-293T
T6 sequence (whole entry): T1 sequence (Q9Y4D2 whole entry)
Summary of the method: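 Membranes from HEK293T cells transiently transfected with human DAGLα were preincubated with inhibitor, then labelled with DAGL-tailored probe DH379 (1 μM, 30 min). Readout was fluorescent SDS gel. Band intensity was normalized to vehicle (100%) and fitted with a variable-slope dose-response curve. n = 3.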

SMILES | IC50 [1] [nM] | IC50 [2] [nM] | IC50 [3] [nM] | other results
CCC1CCCCN1C(=O)n1cc(-c2ccc(-c3ccccc3)cc2)nn1 (stereo unspecified) | 20 | 20000 | – | –
O=C(N1CCCCC1Cc1ccccc1)n1cc(C(O)(c2ccccc2)c2ccccc2)nn1 (stereo unspecified) | 25.1 | 79.4 | 39.8 | –
C/C=C/C=O [CROTONALDEHYDE] | – | – | – | inhibition (Mus musculus [4]): Active; Activity (Mus musculus [5]): Toxic; inhibition (Mus musculus [6]): Active
CCC1CCCCN1C(=O)n1ncc(C(O)(c2ccccc2)c2ccccc2)n1 (stereo unspecified) | 63.1 | 12600 | – | –
O=C(N1CCCC[C@@H]1Cc1ccccc1)n1cc(-c2ccc(-c3ccccc3)cc2)nn1 | 0.794 | – | 2.51 | IC50 [7]: 7.94 nM; IC50 [8]: 25.1 nM
O=C(N1CCCCC1Cc1ccccc1)n1ncc(C(O)(c2ccccc2)c2ccccc2)n1 (stereo unspecified) | 2.51 | 12.6 | 20 | inhibition [9]: Active; inhibition [10]: Active
C/C=C/[C@@H](O)C#N | – | – | – | inhibition (Mus musculus [4]): Active; Activity (Mus musculus [5]): Toxic; inhibition (Mus musculus [6]): Active
O=C(N1CCCC[C@H]1Cc1ccccc1)n1cc(-c2ccc(-c3ccccc3)cc2)nn1 | 39.8 | – | 631 | IC50 [7]: 631 nM; IC50 [8]: 794 nM
